Results published in ChEMBL document CHEMBL1121400, “Quantitative structure--activity correlations of rifamycins as inhibitors of viral RNA-directed DNA polymerase and mammalian alpha and beta DNA polymerases” (J Med Chem, 1980).

Key:
Gag-Pol polyprotein = Gag-Pol polyprotein (Woolly monkey sarcoma virus, UniProt P03359); test: Ability to inhibit simian sarcoma virus reverse transcriptase
Procedure, shortened: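 Purified SSV-1 RNA-dependent DNA polymerase from 71 AP1 culture fluids, in 20% glycerol, 1 mM dithiothreitol, 1 mg/mL BSA and 50 mM Tris-HCl pH 7.5, was held 10 min on ice with inhibitor in Me2SO. Mn2+/[3H]dGTP cocktail with poly(2'-O-methylcytidylic acid)·d(pG)12-18 template was added, then 45 min at 37 °C. Background-corrected triplicate dose series; the 50% inhibition concentration was extrapolated.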

[1] = Partition coefficient (logP); conditions: octanol/water, logP
[2] = molecular target: DNA polymerase beta (Mus musculus) (UniProt Q8K409); test: The logarithm of the reciprocal of the concentration which produces 50% inhibition of mammalian beta DNA polymerase.
Procedure, shortened: (§1)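 Mammalian α or β DNA polymerase in 100 µL reaction: enzyme in 50% glycerol, 1 mM DTT, 0.5 M KCl, Tris-HCl pH 7.5; Me2SO compound; cocktail with MnCl2, NaF, [3H]dGTP, poly(2'-O-methylC)·d(pG)12-18 template. Compound added first, then enzyme, then cocktail; 45 min at 37 °C. Product radioactivity, background-corrected against Me2SO controls; 50% concentration from triplicate five-dose curves, 10^-3–10^-7 M, expressed as log(1/C).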

[3] = Ability to inhibit mouse alpha DNA polymerase
Procedure, shortened: (§2)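 Enzyme in 50% glycerol, 1 mM dithiothreitol, 0.5 M KCl and 50 mM Tris-HCl pH 7.5 was premixed with inhibitor in 100% Me2SO and held on ice 10 min. Cocktail (MnCl2, KCl, NaF, BSA, [3H]dGTP, poly(2'-O-methylcytidylic acid)·d(pG)12-18) was then added. Incubation was 45 min at 37 °C.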

DNA polymerase beta = DNA polymerase beta (Mus musculus, UniProt Q8K409); test: Ability to inhibit mouse beta DNA polymerase; procedure, shortened: as §2
[4] = molecular target: Gag-Pol polyprotein (Woolly monkey sarcoma virus) (UniProt P03359); test: Inhibition of simian sarcoma virus reverse transcriptase
Procedure, shortened: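 SSV-1 RNA-dependent DNA polymerase purified from tissue culture fluid of 71 AP1 cells. 50 µL reaction containing 20% glycerol, 1 mM DTT, BSA, Tris-HCl pH 7.5, MnCl2, KCl, NaF, [3H]dGTP and poly(2'-O-methylC)·d(pG)12-18. Compound in Me2SO is mixed with enzyme on ice for 10 min before the cocktail is added, then incubated 45 min at 37 °C. Radioactivity in product; 50% inhibitory concentration from triplicate dose–response curves spanning 10^-3 to 10^-7 M.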

[5] = The logarithm of the reciprocal of the concentration which produces 50% inhibition of mammalian alpha DNA polymerase.; procedure, shortened: as §1

Sequence of Gag-Pol polyprotein (P03359 642-1310 limits assumed): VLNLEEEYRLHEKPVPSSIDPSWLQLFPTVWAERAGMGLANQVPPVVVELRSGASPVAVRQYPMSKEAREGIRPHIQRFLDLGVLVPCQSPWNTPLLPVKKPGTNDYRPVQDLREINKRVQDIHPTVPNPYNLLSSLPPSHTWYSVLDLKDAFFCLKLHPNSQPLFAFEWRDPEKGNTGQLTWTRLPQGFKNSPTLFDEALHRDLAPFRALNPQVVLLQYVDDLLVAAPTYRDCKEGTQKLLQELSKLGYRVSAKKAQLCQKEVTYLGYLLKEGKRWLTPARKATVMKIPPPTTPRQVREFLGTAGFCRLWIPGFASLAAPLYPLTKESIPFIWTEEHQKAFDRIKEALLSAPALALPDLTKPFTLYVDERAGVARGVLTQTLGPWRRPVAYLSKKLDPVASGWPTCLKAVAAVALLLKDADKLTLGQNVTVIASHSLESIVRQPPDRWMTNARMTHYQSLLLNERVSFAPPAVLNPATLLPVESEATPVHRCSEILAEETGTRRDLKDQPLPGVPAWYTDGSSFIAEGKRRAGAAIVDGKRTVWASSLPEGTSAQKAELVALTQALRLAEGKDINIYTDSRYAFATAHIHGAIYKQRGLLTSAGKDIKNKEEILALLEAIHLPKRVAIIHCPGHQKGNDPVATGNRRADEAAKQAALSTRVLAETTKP
Sequence of Gag-Pol polyprotein (Woolly monkey sarcoma virus) (P03359 whole entry): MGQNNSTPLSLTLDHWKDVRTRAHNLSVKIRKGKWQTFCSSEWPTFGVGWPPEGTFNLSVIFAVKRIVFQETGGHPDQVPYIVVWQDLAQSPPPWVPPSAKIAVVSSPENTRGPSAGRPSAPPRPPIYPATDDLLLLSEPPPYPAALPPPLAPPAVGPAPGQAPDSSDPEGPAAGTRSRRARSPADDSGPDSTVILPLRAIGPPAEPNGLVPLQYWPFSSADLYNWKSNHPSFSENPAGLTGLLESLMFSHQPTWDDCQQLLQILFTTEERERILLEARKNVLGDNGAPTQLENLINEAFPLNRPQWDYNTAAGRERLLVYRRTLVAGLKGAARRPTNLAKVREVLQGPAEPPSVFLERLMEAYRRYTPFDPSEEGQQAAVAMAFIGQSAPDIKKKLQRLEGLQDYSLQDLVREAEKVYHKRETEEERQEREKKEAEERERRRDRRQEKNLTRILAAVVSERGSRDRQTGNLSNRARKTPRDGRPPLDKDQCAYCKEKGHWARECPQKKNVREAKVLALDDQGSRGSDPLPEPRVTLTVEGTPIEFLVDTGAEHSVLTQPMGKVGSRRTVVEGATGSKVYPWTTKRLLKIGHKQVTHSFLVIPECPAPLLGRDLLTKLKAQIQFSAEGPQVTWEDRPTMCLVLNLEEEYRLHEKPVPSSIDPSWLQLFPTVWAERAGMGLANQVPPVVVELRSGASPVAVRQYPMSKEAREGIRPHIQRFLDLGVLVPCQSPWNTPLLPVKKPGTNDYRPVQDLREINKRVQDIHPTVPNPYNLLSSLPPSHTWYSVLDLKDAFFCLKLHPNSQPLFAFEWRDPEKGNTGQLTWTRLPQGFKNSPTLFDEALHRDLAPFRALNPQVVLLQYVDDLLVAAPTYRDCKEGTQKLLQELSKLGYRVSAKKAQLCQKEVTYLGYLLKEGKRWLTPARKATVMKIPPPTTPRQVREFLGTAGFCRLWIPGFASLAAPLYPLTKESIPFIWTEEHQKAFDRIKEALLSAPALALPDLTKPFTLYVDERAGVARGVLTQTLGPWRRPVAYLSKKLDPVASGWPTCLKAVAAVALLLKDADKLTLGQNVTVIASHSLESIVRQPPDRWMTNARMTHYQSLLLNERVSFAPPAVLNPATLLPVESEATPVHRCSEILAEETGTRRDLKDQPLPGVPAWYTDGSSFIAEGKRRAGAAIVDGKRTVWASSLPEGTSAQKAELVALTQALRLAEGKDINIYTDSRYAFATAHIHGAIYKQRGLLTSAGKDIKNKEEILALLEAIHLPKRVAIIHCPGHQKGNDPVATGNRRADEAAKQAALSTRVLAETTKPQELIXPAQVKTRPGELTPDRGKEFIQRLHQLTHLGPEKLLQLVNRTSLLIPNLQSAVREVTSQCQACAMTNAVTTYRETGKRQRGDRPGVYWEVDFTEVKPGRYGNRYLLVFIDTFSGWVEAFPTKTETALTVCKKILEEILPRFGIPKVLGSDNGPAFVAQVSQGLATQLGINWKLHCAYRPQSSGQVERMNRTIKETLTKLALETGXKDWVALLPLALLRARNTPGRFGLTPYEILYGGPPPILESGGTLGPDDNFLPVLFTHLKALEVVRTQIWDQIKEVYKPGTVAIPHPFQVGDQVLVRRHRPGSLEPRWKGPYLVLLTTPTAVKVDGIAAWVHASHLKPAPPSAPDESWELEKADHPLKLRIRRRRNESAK

| IC50 (Gag-Pol polyprotein; read-out: IC50) | logP [1] | Log 1/C [2] | IC50 [3] | IC50 (DNA polymerase beta) | Log 1/C [4] | Log 1/C [5] | IC50 (DNA polymerase beta; read-out: IC50) | IC50 (Gag-Pol polyprotein) | Compound |
| --- | --- | --- | --- | --- | --- | --- | --- | --- | --- |
| 40 µM | 1.55 | 3 | 0.001 M l-1 | 0.0011 M l-1 | 4.4 | 3 |  |  | CCN(CC)Cc1cc2c3c4c(C)c(O)c2c(O)c1NC(=O)/C(C)=C\C=C\C(C)C(O)C(C)C(O)C(C)C(OC(C)=O)C(C)C(OC)/C=C/OC(C)(O4)C3=O (stereo unspecified) |
| 6.6 µM | 4.05 | 4.65 | 0.000031 M l-1 |  | 5.18 | 4.51 | 22 µM |  | COC1/C=C/OC2(C)Oc3c(C)c(O)c4c(O)c(c(/C=N/N5CCCCCCCCCC5)cc4c3C2=O)NC(=O)/C(C)=C\C=C\C(C)C(O)C(C)C(O)C(C)C(OC(C)=O)C1C (stereo unspecified) |
| 17 µM | 0.13 | 2.99 | 0.000102 M l-1 | 0.000104 M l-1 | 2.99 | 2.99 |  |  | COC1/C=C/OC2(C)Oc3c(C)c(O)c4c(O)c(c(C=O)cc4c3C2=O)NC(=O)/C(C)=C\C=C\C(C)C(O)C(C)C(O)C(C)C(OC(C)=O)C1C (stereo unspecified) |
| 10 µM | 3.34 | 3.92 | 0.00014 M l-1 | 0.00012 M l-1 | 5 | 3.85 |  |  | COc1cccc(CN2CCN(/N=C/c3cc4c5c6c(C)c(O)c4c(O)c3NC(=O)/C(C)=C\C=C\C(C)C(O)C(C)C(O)C(C)C(OC(C)=O)C(C)C(OC)/C=C/OC(C)(O6)C5=O)CC2)c1 (stereo unspecified) |
| 17 µM | 2.75 | 3.62 | 0.00024 M l-1 | 0.00024 M l-1 | 4.77 | 3.62 |  |  | COC1/C=C/OC2(C)Oc3c(C)c(O)c4c(O)c(c(/C=N/N5CCCC5)cc4c3C2=O)NC(=O)/C(C)=C\C=C\C(C)C(O)C(C)C(O)C(C)C(OC(C)=O)C1C (stereo unspecified) |
| 5.6 µM | 4.83 | 5.18 | 0.000034 M l-1 |  | 5.25 | 4.46 | 6.6 µM |  | COC1/C=C/OC2(C)Oc3c(C)c(O)c4c(O)c(c(/C=N/OCCCc5ccccc5)cc4c3C2=O)NC(=O)/C(C)=C\C=C\C(C)C(O)C(C)C(O)C(C)C(OC(C)=O)C1C (stereo unspecified) |
|  | 1.76 | 2.38 | 0.003 M l-1 | 0.0042 M l-1 | 2.84 | 2.52 |  | 0.00145 M l-1 | COC1/C=C/OC2(C)Oc3c(C)c(O)c4c(O)c(c(CN5CCNCC5)cc4c3C2=O)NC(=O)/C(C)=C\C=C\C(C)C(O)C(C)C(O)C(C)C(OC(C)=O)C1C (stereo unspecified) |
| 13 µM | 0.11 | 2.64 | 0.00023 M l-1 | 0.00037 M l-1 | 2.64 | 2.64 |  |  | COC1/C=C/OC2(C)Oc3c(C)c(O)c4c(O)c(c(O)cc4c3C2=O)NC(=O)/C(C)=C\C=C\C(C)C(O)C(C)C(O)C(C)C(OC(C)=O)C1C (stereo unspecified) |
